In ChEMBL document CHEMBL3271933, “Inhibitors of hepatic mixed function oxidase. 3. Inhibition of hepatic microsomal aniline hydroxylase and aminopyrine demethylase by 2,6- and 2,4-dihydroxyphenyl alkyl ketones and related compounds” (J Med Chem, 1977):
Where a name gives a salt, the structure may show the parent alone. Calls of active or inactive are those of the source. The rule behind the calls is not given here.

Legend:
[1] = Inhibition of aminopyrine demethylase activity of mixed function oxidase system in Wistar rat liver microsomes assessed as conversion of aminopyrine to 4-aminoantipyrine after 20 mins; settings: read-out: I50
Outline: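 Microsomes from phenobarbitone-pretreated male Wistar rats, with the same NADPH-generating cofactors. Incubation in 3.0 mL containing aminopyrine 1.5 μmol and 5.6 mg protein in pH 7.4 phosphate, 20 min. 4-Aminoantipyrine formed was assayed. Benzyl ethers added in DMSO; other inhibitors usually in water. I50 taken from 5–7 inhibitor levels, means of duplicates.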

[2] = species on record: Rattus norvegicus; assay: Inhibition of aniline hydroxylase activity of mixed function oxidase system in Wistar rat liver microsomes assessed as conversion of aniline to p-aminophenol at 10^-3 M after 10 mins
[3] = Inhibition of aniline hydroxylase activity of mixed function oxidase system in Wistar rat liver microsomes assessed as conversion of aniline to p-aminophenol after 10 mins; settings: read-out: I50
[4] = tested on: Mus musculus; assay: In vivo inhibition of mixed function oxidase system in mouse assessed as increase in zoxazolamine-induced paralysis time at 100 mg/kg, ip pretreated for 10 mins followed by zoxazolamine-challenge relative to control; design: scale not given: the % may be the effect or the level left; settings: route intraperitoneal
[5] = tested on: Mus musculus; assay: In vivo inhibition of mixed function oxidase system in mouse assessed as prolongation of hexobarbital-induced sleeping time at 100 mg/kg, ip pretreated for 10 mins followed by hexobarbital-challenge relative to control; design: scale not given: the % may be the effect or the level left; settings: route intraperitoneal

Row | Structure (SMILES) | IC50 [1] | inhibition [2] | IC50 [3] | Activity [4] | Activity [5]
1 | CC(=O)c1ccc(O)cc1O | 520 µM | – | 700 µM | 77% | 127%
2 | CC(=O)c1c(O)cccc1O | 140 µM | – | 210 µM | 164% | 190%
3 | COc1cccc(O)c1C(C)=O | 90 µM | – | 200 µM | – | 233%
4 | CCCCOCCOCCOCc1cc2c(cc1CCC)OCO2 [PIPERONYL BUTOXIDE] | 420 µM | – | 420 µM | – | –
5 | CCC(=O)c1ccc(O)cc1O | 160 µM | – | 750 µM | – | –
6 | O=Cc1c(O)cccc1O | 650 µM | – | 200 µM | – | –
7 | O=Cc1ccc(O)cc1O | 1100 µM | – | 1400 µM | – | –

More lines, main results first:

Row | IC50 [1] | inhibition [2] | IC50 [3] | Structure (SMILES) | Activity [4] | Activity [5]
8 | 170 µM | inactive | – | CCC(=O)c1ccc(OC)cc1O | – | –
9 | 6 µM | – | 290 µM | CCCC(C(=O)OCCN(CC)CC)(c1ccccc1)c1ccccc1 [PROADIFEN HYDROCHLORIDE] | – | –
10 | 80 µM | – | 190 µM | CC(=O)c1c(O)cccc1OCc1ccccc1 | 156% | 170%
11 | 320 µM | – | 390 µM | CC(=O)c1ccccc1O | – | –
